Measurements taken from PMC7220363 (Drug Design, Development and Therapy, 2020).

Key:
mTOR enzyme = mTOR enzyme (Homo sapiens, UniProt P42345); assay: mTOR enzyme assay; format: biochemical; details: for Selectivity: PI3Kα IC50 relative to mTOR IC50 (table column); for inhibitory activity against mTOR (in words): derivatives with a para-substituent group on R3
PI3Kα (p110α/p85α) = PI3Kα (p110α/p85α) (Homo sapiens, UniProt P42336); assay: PI3Kα enzyme assay; format: biochemical
Procedure, shortened: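 Purchased recombinant PI3K enzyme (α, β, δ as p110/p85α; γ as p120γ) was mixed with the PIP2:3PS lipid substrate, and the reaction was started with ATP from a 250 µM solution. Luminescence was read by ADP-Glo. Inhibition was normalised to DMSO and no-enzyme controls, with IC50 averaged over two runs.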

PI3Kα (p110α/p85α), sequence (P42336 whole entry): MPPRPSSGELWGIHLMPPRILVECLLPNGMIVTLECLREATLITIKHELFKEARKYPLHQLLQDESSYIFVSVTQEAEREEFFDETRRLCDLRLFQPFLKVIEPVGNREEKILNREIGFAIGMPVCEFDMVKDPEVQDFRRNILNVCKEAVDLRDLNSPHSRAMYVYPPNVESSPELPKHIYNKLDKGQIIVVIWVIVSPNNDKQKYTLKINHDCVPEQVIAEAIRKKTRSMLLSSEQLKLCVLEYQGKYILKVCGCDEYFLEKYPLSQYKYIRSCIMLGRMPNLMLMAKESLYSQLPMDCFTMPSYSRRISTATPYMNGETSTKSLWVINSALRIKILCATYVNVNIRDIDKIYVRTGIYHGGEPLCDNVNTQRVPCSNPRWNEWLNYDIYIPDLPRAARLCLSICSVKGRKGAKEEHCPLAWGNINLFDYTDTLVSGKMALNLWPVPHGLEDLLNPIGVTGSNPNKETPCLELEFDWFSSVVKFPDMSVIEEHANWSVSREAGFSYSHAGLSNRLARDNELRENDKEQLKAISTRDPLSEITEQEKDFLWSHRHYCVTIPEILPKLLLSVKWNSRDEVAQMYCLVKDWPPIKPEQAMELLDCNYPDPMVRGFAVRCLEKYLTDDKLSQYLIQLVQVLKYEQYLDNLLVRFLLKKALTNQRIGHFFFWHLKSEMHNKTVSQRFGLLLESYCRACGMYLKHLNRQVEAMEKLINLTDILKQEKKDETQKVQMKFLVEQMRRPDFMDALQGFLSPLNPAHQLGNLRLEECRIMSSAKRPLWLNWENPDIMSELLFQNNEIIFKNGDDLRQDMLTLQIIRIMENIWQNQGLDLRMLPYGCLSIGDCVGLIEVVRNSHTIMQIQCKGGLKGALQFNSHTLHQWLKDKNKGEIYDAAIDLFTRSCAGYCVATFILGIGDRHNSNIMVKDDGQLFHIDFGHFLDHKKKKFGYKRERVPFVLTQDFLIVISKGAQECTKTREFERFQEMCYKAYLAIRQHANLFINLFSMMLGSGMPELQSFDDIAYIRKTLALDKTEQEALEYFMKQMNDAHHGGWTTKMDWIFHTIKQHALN
PI3Kα (p110α/p85α), sequence (P27986 whole entry partner): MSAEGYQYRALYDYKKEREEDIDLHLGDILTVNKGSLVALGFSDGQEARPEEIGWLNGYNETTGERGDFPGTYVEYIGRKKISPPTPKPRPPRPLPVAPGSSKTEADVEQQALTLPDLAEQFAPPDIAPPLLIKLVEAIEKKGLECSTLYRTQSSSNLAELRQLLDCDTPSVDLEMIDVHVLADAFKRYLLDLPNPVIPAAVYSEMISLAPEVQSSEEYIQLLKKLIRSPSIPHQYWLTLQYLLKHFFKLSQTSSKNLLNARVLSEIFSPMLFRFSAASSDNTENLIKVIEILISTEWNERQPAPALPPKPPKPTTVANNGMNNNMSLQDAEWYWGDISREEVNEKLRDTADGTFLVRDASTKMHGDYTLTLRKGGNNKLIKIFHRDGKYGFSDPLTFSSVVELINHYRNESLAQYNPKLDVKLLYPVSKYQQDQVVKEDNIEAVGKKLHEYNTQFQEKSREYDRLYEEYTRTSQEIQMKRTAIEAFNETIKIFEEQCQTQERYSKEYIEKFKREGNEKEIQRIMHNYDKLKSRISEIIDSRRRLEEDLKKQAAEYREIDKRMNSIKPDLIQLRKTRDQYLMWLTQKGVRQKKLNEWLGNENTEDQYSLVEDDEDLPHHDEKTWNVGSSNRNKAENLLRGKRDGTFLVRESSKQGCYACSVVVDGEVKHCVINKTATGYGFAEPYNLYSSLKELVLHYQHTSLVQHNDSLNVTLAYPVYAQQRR

Compound | IC50 (mTOR enzyme) [nM] | Selectivity (mTOR enzyme) | IC50 (PI3Kα (p110α/p85α)) [nM] | inhibitory activity against mTOR (in words) (mTOR enzyme) | inhibition at 10 µM (mTOR enzyme; read-out: mTOR enzyme inhibition rate) [%]
COC(=O)CCSc1nc2n(n1)C(c1cccc(OC)c1)C(C(=O)Nc1ccc(C(C)=O)cc1)=C(C)N2 (stereo not shown) [2e, Methyl 3-((6-((4-Acetylphenyl)Carbamoyl)-7-(3-Methoxyphenyl)-5-Methyl-4,7-Dihydro-[1,2,4]Triazolo[1,5-a]Pyrimidin-2-yl)Thio)Propanoate] | 72 | 4 | 254 | – | –
COC(=O)CCSc1nc2n(n1)C(c1ccc(F)cc1)C(C(=O)Nc1cncc(C)c1)=C(C)N2 (stereo not shown) [3g, Methyl 3-((7-(4-Fluorophenyl)-5-Methyl-6-((5-Methylpyridin-3-yl)carbamoyl)-4,7-Dihydro-[1,2,4] Triazolo[1,5-a]Pyrimidin-2-yl)Thio)Propanoate] | 1770 | >6 | > 10000 | low inhibitory activity against mTOR | –
COC(=O)CCSc1nc2n(n1)C(c1cccc(OC)c1)C(C(=O)Nc1cccc(F)c1)=C(C)N2 (stereo not shown) [2b, Methyl 3-((6-((3-Fluorophenyl)Carbamoyl)-7-(3-Methoxyphenyl)-5-Methyl-4,7-Dihydro-[1,2,4]Triazolo[1,5-a]Pyrimidin-2-yl)Thio)Propanoate] | 124 | 4 | 437 | – | –
COCCCSc1nc2n(n1)C(c1cccc(OC)c1)C(C(=O)Nc1cccnc1)=C(C)N2 (stereo not shown) [1a, 7-(3-Methoxyphenyl)-2-((3-Methoxypropyl)Thio)-5-Methyl-N-(Pyridin-3-yl)-4,7-Dihydro-[1,2,4]Triazolo[1,5-a]Pyrimidine-6-Carboxamide] | 167 | 9 | 1580 | – | 91.8
COc1ccc(NC(=O)C2=C(C)Nc3nc(SCCC4OCCO4)nn3C2c2cccc(OC)c2)cc1 (stereo not shown) [2h, 2-((2-(1,3-Dioxolan-2-yl)Ethyl)Thio)-7-(3-Methoxyphenyl)-N-(4-Methoxyphenyl)-5-Methyl-4,7-Dihydro-[1,2,4]Triazolo[1,5-a]Pyrimidine-6-Carboxamide] | 359 | 9 | 3200 | – | –
COC(=O)CCSc1nc2n(n1)C(c1cccc(OC)c1)C(C(=O)Nc1cccc(C(C)=O)c1)=C(C)N2 (stereo not shown) [2d, Methyl 3-((6-((3-Acetylphenyl)Carbamoyl)-7-(3-Methoxyphenyl)-5-Methyl-4,7-Dihydro-[1,2,4]Triazolo[1,5-a]Pyrimidin-2-yl)Thio)Propanoate] | 23 | 10 | 228 | – | –
COC(=O)CCSc1nc2n(n1)C(c1ccccc1C)C(C(=O)Nc1cncc(C)c1)=C(C)N2 (stereo not shown) [3e, Methyl 3-((5-Methyl-6-((5-Methylpyridin-3-yl)Carbamoyl)-7-(o-Tolyl)-4,7-Dihydro-[1,2,4]Triazolo[1,5-a]pyrimidin-2-yl)Thio)Propanoate] | 479 | 6 | 2770 | – | –
COc1cccc(C2C(C(=O)Nc3cccnc3)=C(C)Nc3nc(SCCC4OCCO4)nn32)c1 (stereo not shown) [1b, 2-((2-(1,3-Dioxolan-2-yl)Ethyl)Thio)-7-(3-Methoxyphenyl)-5-Methyl-N-(Pyridin-3-yl)-4,7-Dihydro-[1,2,4]Triazolo[1,5-a]Pyrimidine-6-Carboxamide] | 50 | 16 | 793 | – | –
COc1cccc(C2C(C(=O)Nc3cncc(C)c3)=C(C)Nc3nc(SCCC4OCCO4)nn32)c1 (stereo not shown) [2f, 2-((2-(1,3-Dioxolan-2-yl)Ethyl)Thio)-7-(3-Methoxyphenyl)-5-Methyl-N-(5-Methylpyridin-3-yl)-4,7-Dihydro-[1,2,4]Triazolo[1,5-a]Pyrimidine-6-Carboxamide] | 28 | 7 | 193 | – | –
COC(=O)CCSc1nc2n(n1)C(c1ccc(C)cc1)C(C(=O)Nc1cncc(C)c1)=C(C)N2 (stereo not shown) [3d, Methyl 3-((5-Methyl-6-((5-Methylpyridin-3-yl)Carbamoyl)-7-(p-Tolyl)-4,7 -Dihydro-[1,2,4]Triazolo[1,5-a]Pyrimidin-2-yl)Thio)Propanoate] | 932 | 8 | 7360 | low inhibitory activity against mTOR | –
COC(=O)CCSc1nc2n(n1)C(c1ccc(O)cc1)C(C(=O)Nc1cncc(C)c1)=C(C)N2 (stereo not shown) [3b, Methyl 3-((7-(4-Hydroxyphenyl)-5-Methyl-6-((5-Methylpyridin-3-yl) Carbamoyl)-4,7-Dihydro-[1,2,4]Triazolo[1,5-a]Pyrimidin-2-yl)Thio)Propanoate] | 2210 | >5 | > 10000 | low inhibitory activity against mTOR | –
COc1cccc(C2C(C(=O)Nc3cccc(C(C)=O)c3)=C(C)Nc3nc(SCCC4OCCO4)nn32)c1 (stereo not shown) [2i, 2-((2-(1,3-Dioxolan-2-yl)Ethyl)Thio)-N-(3-Acetylphenyl)-7-(3-Methoxyphenyl)-5-Methyl-4,7-Dihydro-[1,2,4]Triazolo[1,5-a]Pyrimidine-6-Carboxamide] | 92 | 29 | 2680 | – | –
COC(=O)CCSc1nc2n(n1)C(c1cccc(O)c1)C(C(=O)Nc1cncc(C)c1)=C(C)N2 (stereo not shown) [3a, Methyl 3-((7-(3-Hydroxyphenyl)-5-Methyl-6-((5-Methylpyridin-3-yl) Carbamoyl)-4,7-Dihydro-[1,2,4] Triazolo[1,5-a]Pyrimidin-2-yl)Thio)Propanoate] | 260 | 14 | 3560 | – | –
COC(=O)CCSc1nc2n(n1)C(c1cc(C)cc(C)c1)C(C(=O)Nc1cncc(C)c1)=C(C)N2 (stereo not shown) [3f, Methyl 3-((7-(3,5-Dimethylphenyl)-5-Methyl-6-((5-Methylpyridin-3-yl) Carbamoyl)-4,7-Dihydro-[1,2,4]Triazolo[1,5-a]Pyrimidin-2-yl)Thio)Propanoate] | 529 | 0.8 | 433 | – | –
COC(=O)CCSc1nc2n(n1)C(c1ccccc1)C(C(=O)Nc1cncc(C)c1)=C(C)N2 (stereo not shown) [3c, Methyl 3-((5-Methyl-6-((5-Methylpyridin-3-yl)carbamoyl)-7-Phenyl-4,7- Dihydro-[1,2,4]Triazolo[1,5-a]Pyrimidin-2-yl)Thio)Propanoate] | 246 | 3 | 703 | – | –
COc1cccc(C2C(C(=O)Nc3ccc(C(C)=O)cc3)=C(C)Nc3nc(SCCC4OCCO4)nn32)c1 (stereo not shown) [2j, 2-((2-(1,3-Dioxolan-2-yl)Ethyl)Thio)-N-(4-Acetylphenyl)-7-(3-Methoxyphenyl)-5-Methyl-4,7-Dihydro-[1,2,4]Triazolo[1,5-a]Pyrimidine-6-Carboxamide] | 184 | 5 | 952 | – | –
COc1cccc(C2C(C(=O)Nc3cccc(F)c3)=C(C)Nc3nc(SCCC4OCCO4)nn32)c1 (stereo not shown) [2g, 2-((2-(1,3-Dioxolan-2-yl)Ethyl)Thio)-N-(3-Fluorophenyl)-7-(3-Methoxyphenyl)-5-Methyl-4,7-Dihydro-[1,2,4]Triazolo[1,5-a]Pyrimidine-6-Carboxamide] | 313 | 3 | 844 | – | –
COC(=O)CCSc1nc2n(n1)C(c1cccc(F)c1)C(C(=O)Nc1cncc(C)c1)=C(C)N2 (stereo not shown) [3h, Methyl 3-((7-(3-Fluorophenyl)-5-Methyl-6-((5-Methylpyridin-3-yl)Carbamoyl)-4,7-Dihydro-[1,2,4] Triazolo[1,5-a]Pyrimidin-2-yl)Thio)Propanoate] | 326 | 2 | 738 | – | –
COC(=O)CCSc1nc2n(n1)C(c1cccc(OC)c1)C(C(=O)Nc1ccc(OC)cc1)=C(C)N2 (stereo not shown) [2c, Methyl 3-((7-(3-Methoxyphenyl)-6-((4-Methoxyphenyl)Carbamoyl)-5-Methyl-4,7-Dihydro-[1,2,4]Triazolo[1,5-a]Pyrimidin-2-yl)Thio)Propanoate] | 139 | 8 | 1050 | – | –
